Screening results (PubChem)
CCR6 antagonist = CCR6 receptor antagonists, primary screen, cell-based, CHO-K1, luminescence, beta-arrestin, uHTS; inhibition, % at 20 µM; CHO-K1 CCR6 PathHunter beta-arrestin, CCL20-stimulated; C-C chemokine receptor type 6 (Homo sapiens), P51684; 340,000 compounds, 0.49% hits; AID 493098, 2011;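 active means compounds whose inhibition of the agonist-driven luminescence signal at 20 µM reaches about 50%, limit read from the data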;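 further: cells stimulated with CCL20 at 14 nM final; plate controls were DMSO with CCL20 for no effect and DMSO without agonist for full effect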
APJ antag = antagonists of human apelin receptor APJ, primary screen, CHO-K1 cells, beta-arrestin complementation, luminescence; P35414; inhibition, % at 20 µM; 330,000 compounds, 0.32% hits; AID 2521, 2010;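 active means inhibition above about 40% at 20 µM, limit read from the data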;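 further: cells challenged with 10 nM apelin-13 agonist together with compound; plate controls were apelin-13 plus DMSO wells for no effect and DMSO wells lacking apelin-13 for full effect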
Target sequence (P35414 whole entry, looked up): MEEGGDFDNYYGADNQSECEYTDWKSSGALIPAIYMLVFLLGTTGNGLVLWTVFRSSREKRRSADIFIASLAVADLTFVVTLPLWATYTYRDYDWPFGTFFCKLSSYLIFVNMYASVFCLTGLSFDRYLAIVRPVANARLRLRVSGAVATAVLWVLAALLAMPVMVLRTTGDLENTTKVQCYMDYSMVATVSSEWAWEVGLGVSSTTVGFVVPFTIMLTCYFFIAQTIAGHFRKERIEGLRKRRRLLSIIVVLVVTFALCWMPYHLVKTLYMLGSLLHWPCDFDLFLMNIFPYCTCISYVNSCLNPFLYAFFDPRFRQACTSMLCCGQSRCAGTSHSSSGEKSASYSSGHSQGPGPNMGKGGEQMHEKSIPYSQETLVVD
CXCR6 inh = CXCR6 receptor inhibitors, primary screen, cell-based, beta-arrestin, luminescence, CHO-K1 PathHunter, 1536-well; inhibition, % at 20 µM; C-X-C chemokine receptor type 6 (Homo sapiens), O00574; AID 602244, 2012; 360,000 compounds, 0.36% hits; in the data active means inhibition above about 34%, passing the limit was not always enough;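 further: antagonist mode with CXCL16 agonist at 10 nM final; 0% = 10 nM CXCL16 with DMSO and 100% = unstimulated wells without agonist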
APJ ag = agonists of human apelin receptor APJ, primary screen, CHO-K1 cells, PathHunter beta-arrestin, luminescence; AID 2520, 2010; P35414; 330,000 compounds, 0.11% hits; activation, % at 20 µM; 0% DMSO wells, 100% apelin;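 active means activation more than six SD over the plate average, tested at 20 µM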;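 further: 0% = DMSO alone and 100% = apelin-13 at 10 nM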
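Assay system: CHO-K1 APJ beta-arrestin complementation cell line / Compound: single test compound dose, 20 µM final, 1% DMSO / Times: overnight seeding, 90 min compound at 25 °C, 1 h detection / Technique: beta-gal luminescence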
Beta2AR agonist = beta2AR agonists driving receptor internalization, primary screen, cell-based, FAP fluorogen, flow cytometry. Beta-2 adrenergic receptor (Homo sapiens), P07550. Am2.2-beta2AR cells. response, % (concentration not given with the values). 340,000 compounds, 0.43% hits. AID 504454, 2011;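 active means response above a set limit, near 3 SD of response in nonfluorescent compounds, cut at about 42% in these data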
PfGluPho inh = PfG6PD enzyme inhibitors, primary screen, biochemical, fluorescence intensity, uHTS | 350,000 compounds, 0.78% hits | AID 504690, 2011 | glucose-6-phosphate dehydrogenase-6-phosphogluconolactonase (Plasmodium falciparum 3D7) | inhibition, % at 20 µM | PfGluPho enzyme, NADPH resazurin-diaphorase fluorescence;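 active means inhibition reaching at least a set limit at 20 µM in the primary screen, cut at about 59% in these data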;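 further: 0% = DMSO wells with substrate and 100% = DMSO wells lacking glucose-6-phosphate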
APJ antag confirm = APJ antagonists blocking beta-arrestin recruitment, confirmation, cell-based, luminescence, single concentration, uHTS hits. shares compounds with APJ antag. inhibition, % at 20 µM. 950 compounds, 66% hits. AID 2766, 2010. antagonist mode; in the data active means inhibition above about 50%
PfGluPho conf = PfG6PD inhibitors, hit retest, confirmation, biochemical, fluorescence intensity, single concentration; shares compounds with PfGluPho inh; inhibition, % at 20 µM; 2,400 compounds, 34% hits; recombinant PfGluPho, NADPH-diaphorase-resazurin fluorescence; AID 504753, 2011;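 active means inhibition of at least 50% at 20 µM in any single replicate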;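 further: 0% = DMSO with substrate and 100% = DMSO lacking glucose-6-phosphate substrate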
Diaph ctr 10uM = diaphorase inhibitors and chemical oxidizers, confirmation, counter-screen for P. falciparum G6PD inhibitor project, biochemical, fluorescence intensity, 10 µM NADPH. shares compounds with PfGluPho inh. diaphorase-coupled resazurin reduction, NADPH 10 uM. inhibition, % at 20 µM. 820 compounds, 39% hits. AID 504862, 2011;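 active means average inhibition reaching 50% or more with the compound at 20 µM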;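 further: resorufin red fluorescence formed as diaphorase reduces resazurin using NADPH; 0% = DMSO with enzyme and 100% = DMSO without enzyme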
Diaphorase 30uM = diaphorase inhibitors and chemical oxidizers, confirmation, counter-screen for P. falciparum G6PD inhibitor project, biochemical, fluorescence intensity, 30 µM NADPH | AID 504863, 2011 | Diaphorase/resazurin coupled assay, resorufin fluorescence | shares compounds with PfGluPho inh | inhibition, % at 20 µM | 820 compounds, 29% hits;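 active means inhibition averaging 50% or more, tested at 20 µM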;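 further: 0% = DMSO with enzyme and 100% = DMSO wells lacking diaphorase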
CXCR6 confirm = CXCR6 receptor antagonists, confirmation, cell-based, single concentration, beta-arrestin, luminescence; shares compounds with CXCR6 inh; CHO-K1 CXCR6 PathHunter beta-arrestin; inhibition, % at 20 µM; 700 compounds, 65% hits;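 active means mean inhibition over four retests above 40%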;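 further: receptor stimulated with 10 nM CXCL16 agonist; beta-galactosidase fragment complementation upon beta-arrestin recruitment to receptor; plate controls were CXCL16 plus DMSO for no effect and DMSO without CXCL16 for full effect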
Numbers without * were called inactive; . = not tested or not shown. The list is not random: actives were taken first. Their share in the collection is about 1.7%.

SMILES | CCR6 antagonist | APJ antag | CXCR6 inh | APJ ag | Beta2AR agonist | PfGluPho inh | APJ antag confirm | CXCR6 confirm | others
CCc1cc2c(=O)[nH]c(-c3ccccn3)nc2s1 | 87* | 78* | 49* | -6 | 5 | -11 | 70* | 69*
Cc1ccccc1NC(=S)NNc1ncc(C(F)(F)F)cc1Cl | 70* | 45* | 45* | -8 | -1 | 3 | 70* | 53*
CCC1=NN(C(=O)c2ccc([N+](=O)[O-])cc2)C(O)(c2ccccc2)C1 (stereo unspecified) | 82* | 45* | 64* | -10 | 4 | -38 | 71* | 42*
CCOC(=O)C1=CC[C@@H](c2ccccc2C(F)(F)F)N(S(=O)(=O)c2ccc(C)cc2)[C@H]1c1ccc(C#N)cc1 | . | . | 0 | . | . | . | . | .
COC(=O)c1sc(N)c(C(=O)OC)c1COC(=O)c1c(C)noc1C | 70* | 46* | 58* | -8 | 15 | -2 | 96* | .
COc1cc(C2C(C#N)=C(N)Oc3n[nH]c(-c4cccs4)c32)cc(OC)c1O (stereo unspecified) | 59* | 47* | 49* | -4 | 2 | 14 | 47 | 51*
O=C(Nc1ccncc1)c1ccccc1F | -9 | -14 | 0 | -1 | 3 | -2 | . | .
CN(CCO)c1cc(Sc2nc3ccccc3s2)c2nonc2c1[N+](=O)[O-] | 113* | 97* | 99* | -9 | 99* | 88* | 107* | 109* | PfGluPho conf=70*;Diaph ctr 10uM=4;Diaphorase 30uM=-12
O=C(N/N=C(\c1ccccc1)c1cccnc1)c1cccc(F)c1 | 101* | 70* | 83* | -17 | 12 | -35 | 88* | 94*
COc1ccc(CN2CCN(CC(=O)Nc3ccccc3C(=O)NC3CC3)CC2)cc1F | 4 | 8 | -1 | -3 | -2 | -65 | . | .
CC1(c2nc3ccccc3[nH]2)CCC(=O)N1Cc1ccc(F)cc1 (stereo unspecified) | . | . | -1 | . | . | . | . | .
CCOc1ccccc1N(C(=O)CNC(=O)c1ccco1)C(C(=O)NC1CCCC1)c1ccncc1 (stereo unspecified) | 9 | 8 | -6 | -2 | -10 | 13 | . | .
Cn1nc(C(=O)OCC(=O)Nc2ccc(C(N)=O)cc2)c2ccccc2c1=O | 7 | 5 | -4 | -2 | -2 | -6 | . | .
Cn1c(=O)n(C)c2cc([N+](=O)[O-])c(N3CCN(C(=O)c4cccc(Cl)c4)CC3)cc21 | 65* | 53* | 52* | -13 | -3 | 9 | 84* | 46*
CC(NC(=O)c1ccccc1Cl)C1CC2CCC1C2 (stereo unspecified) | 20 | -3 | 3 | 3 | -2 | -14 | . | .
COCCCOc1cc(NCc2ccccc2)c2ncn(C(C)C)c2c1 | 9 | 12 | -11 | -2 | 4 | 48 | . | .
